Data reported in paper PMC3195516 (Synthesis, 2010).
Like-named read-outs stand apart in the source and are kept apart here.

How the values were obtained:
[1] = system: L1210 cells; experiment: L1210 cell growth inhibition; assay type: cell-based, Murine
In short: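 L1210 cells were kept in logarithmic-phase suspension in RPMI-1640 with 10% fetal bovine serum, 2% HEPES-MOPS buffer, 1 mM L-glutamine and 1 mM aminoguanidine at 37 °C under 5% CO₂. Cultures at 0.5–1.0 × 10⁵ cells/mL were treated, reseeded and incubated, then counted. IC50 is the concentration that reduces growth to 50% of control after the set exposure.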

[2] = system: L1210 cells; conditions: cultured L1210 cells; cited from earlier work
[3] = Mus musculus, L1210, 48 h, read-out: IC50 (µM) 48 h
[4] = Mus musculus, L1210, 96 h, read-out: IC50 (µM) 96 h
[5] = read-out: IC50 (µM) 48 h, L1210 cells, 48 h exposure
[6] = read-out: IC50 (µM) 96 h, L1210 cells, 96 h exposure

Row | Structure (SMILES) | IC50 [1, 3] | IC50 [1, 4] | IC50 [1, 5] | IC50 [1, 6] | intracellular concentration of compound [2]
1 | C[C@]1(C(=O)O)CSC(c2ccc(O)cc2O)=N1 [(S)-4′-(HO)-DADFT (6), (S)-2-(2,4-dihydroxyphenyl)-4,5-dihydro-4-methyl-4-thiazolecarboxylic acid] | 19 µM | 20 µM | – | – | –
2 | CCNCCCNCCCNCCCNCC [DENSPM (1), reference compound] | – | – | 20 µM | 2 µM | –
3 | Cc1c(O)c(=O)ccn1C [L1 (2), 1,2-dimethyl-3-hydroxypyridin-4-one, reference compound] | 46 µM | 55 µM | – | – | ~ 1 µM
4 | Cc1c(O)c(=O)ccn1CCCNCCCCNCCCN [L1-SPM-conjugate (3), 1-(12-amino-4,9-diazadodecyl)-2-methyl-3-hydroxy-4(1H)-pyridinone] | 0.2 µM | 0.2 µM | – | – | 390 µM
5 | C[C@]1(C(=O)O)CSC(c2ccc(OCCCCNCCCNCCCN)cc2O)=N1 [NSPD-(S)-4′-(HO)-DADFT (4), (S)-4,5-dihydro-2-[2-hydroxy-4-(12-amino-5,9-diazadodecyloxy)phenyl]-4-methyl-4-thiazolecarboxylic acid] | 40 µM | 40 µM | – | – | –
6 | CCOC(=O)[C@@]1(C)CSC(c2ccc(OC(=O)c3ccc(CNCCCNCCCN)cc3)cc2O)=N1 [NSPDBn-(S)-4′-(HO)-DADFT-EE (7), ethyl (S)-4,5-dihydro-2-[2-hydroxy-4-[4-(9-amino-2,6-diazanonyl)benzoyloxy]]-4-methyl-4-thiazolecarboxylate] | – | – | 1.8 µM | 2.1 µM | –
